The text below walks through data of ChEMBL document CHEMBL1143376, “Synthesis and biological evaluation of extraordinarily potent C-10 carba artemisinin dimers against P. falciparum malaria parasites and HL-60 cancer cells” (Bioorg Med Chem, 2009).

A value given as a limit tells only on which side of the number the result lay.

One data set concerns HL-60. Briefly: Anticancer activity against human HL60 cells by MTT assay. It counts as functional, cell-based. The method, boiled down: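 HL-60 cells grown in RPMI-1640 with 10% v/v FBS and 1% v/v L-glutamine, 37 °C, 5% CO2, kept below 1 × 10⁶ cells/mL, passages 5–15. Seeded at 2.5 × 10⁴/well in triplicate and exposed for 72 h to […]. DMSO final below 0.5% v/v. Read by MTT (4 h) then SDS/DMF lysis (4 h), A570/590, as % of vehicle. IC50 taken from inhibition curves; experiments repeated at least three times.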
A general note: Tetrazolium assays rely on reduction of a dye to a coloured formazan, in cell work by metabolically active cells.

The test system of data set [1] is Plasmodium falciparum. The data set is described as follows: Antimalarial activity against chloroquine-sensitive Plasmodium falciparum 3D7 by [3H]hypoxanthine uptake. Format: functional, organism-based.
The test system of data set [2] is Plasmodium falciparum. The data set is described as follows: Antimalarial activity against chloroquine-resistant Plasmodium falciparum K1 by [3H]hypoxanthine uptake. Format: functional, organism-based.
Data set [3] can be described thus: Therapeutic index, ratio of IC50 for human HL60 cells to IC50 for Plasmodium falciparum. To be noted: read-out: TI. Format: cell-based, HL-60.
In a further data set the test system is PBMC. The data set is described as follows: Toxicity in PBMC at 250 uM. It counts as cell-based.

Turning to `C[C@H]1[C@@H](CCCOP(=O)(OCCC[C@H]2O[C@@H]3O[C@@]4(C)CC[C@H]5[C@H](C)CC[C@@H]([C@H]2C)[C@@]35OO4)Oc2ccccc2)O[C@@H]2O[C@@]3(C)CC[C@H]4[C@H](C)CC[C@@H]1[C@@]24OO3`, the IC50 with HL-60 came out at 250 nM; in the data set on Plasmodium falciparum [1] it was 0.21 nM.
For the compound `COP(=O)(OC[C@H]1O[C@@H]2O[C@@]3(C)CC[C@H]4[C@H](C)CC[C@@H]([C@@H]1C)[C@@]24OO3)OC[C@H]1O[C@@H]2O[C@@]3(C)CC[C@H]4[C@H](C)CC[C@@H]([C@@H]1C)[C@@]24OO3`, the IC50 came to 770 nM in the data set on HL-60 and 4.8 nM in the data set with Plasmodium falciparum [1].
As for `C[C@H]1[C@@H](CCN2CCC(C3CCN(CC[C@H]4O[C@@H]5O[C@@]6(C)CC[C@H]7[C@H](C)CC[C@@H]([C@H]4C)[C@@]57OO6)CC3)CC2)O[C@@H]2O[C@@]3(C)CC[C@H]4[C@H](C)CC[C@@H]1[C@@]24OO3`, the values for the IC50 with HL-60 and in the data set with Plasmodium falciparum [1] were 400 nM and 0.46 nM, respectively.
In the case of `COc1cccc2c1C(=O)c1c(O)c3c(c(O)c1C2=O)C[C@@](O)(C(=O)CO)C[C@@H]3O[C@H]1C[C@H](N)[C@H](O)[C@H](C)O1` [DOXORUBICIN], inhibition with HL-60 was half-maximal at 18 nM (IC50).
Regarding `C[C@H]1[C@@H](CCNC(=O)NCC[C@H]2O[C@@H]3O[C@@]4(C)CC[C@H]5[C@H](C)CC[C@@H]([C@H]2C)[C@@]35OO4)O[C@@H]2O[C@@]3(C)CC[C@H]4[C@H](C)CC[C@@H]1[C@@]24OO3`, the IC50 in the data set on HL-60 is > 100000 nM; in the data set on Plasmodium falciparum [1] it was > 60 nM.
Consider `C[C@H]1[C@@H](CCOP(=O)(OCC[C@H]2O[C@@H]3OC4(C)CC[C@H]5[C@H](C)CC[C@@H]([C@H]2C)[C@@]35OO4)Oc2ccccc2)O[C@@H]2OC3(C)CC[C@H]4[C@H](C)CC[C@@H]1[C@@]24OO3` (single isomer, unassigned), for which the IC50 with Plasmodium falciparum [2] came out at 0.5 nM; in the data set on HL-60, 270 nM. Moreover, the selectivity ratio in data set [3] was > 500. Moreover, the Activity result in the data set on PBMC was “Non-toxic”.
The matching figures for `COP(=O)(OCC[C@H]1O[C@@H]2OC3(C)CC[C@H]4[C@H](C)CC[C@@H]([C@H]1C)[C@@]24OO3)OCC[C@H]1O[C@@H]2OC3(C)CC[C@H]4[C@H](C)CC[C@@H]([C@H]1C)[C@@]24OO3` (single isomer, unassigned): 0.2 nM, 70 nM, > 500 and “Non-toxic”.
Regarding `C[C@@H]1CC[C@H]2[C@@H](C)C(=O)O[C@@H]3O[C@@]4(C)CC[C@@H]1[C@]32OO4` [ARTEMISININ], the IC50 in the data set with Plasmodium falciparum [1] was found to be 12.3 nM.
For the compound `C[C@@H]1[C@@H](COP(=O)(OC[C@H]2O[C@@H]3O[C@@]4(C)CC[C@H]5[C@H](C)CC[C@@H]([C@@H]2C)[C@@]35OO4)Oc2ccccc2)O[C@@H]2O[C@@]3(C)CC[C@H]4[C@H](C)CC[C@@H]1[C@@]24OO3`, the values for the IC50 in the data set with HL-60 and in the data set on Plasmodium falciparum [1] were 1040 nM and 6 nM, respectively.
The matching figures for `C[C@H]1[C@@H](CCNC(=O)C[C@H]2O[C@@H]3O[C@@]4(C)CC[C@H]5[C@H](C)CC[C@@H]([C@H]2C)[C@@]35OO4)O[C@@H]2O[C@@]3(C)CC[C@H]4[C@H](C)CC[C@@H]1[C@@]24OO3`: 100 nM and 0.03 nM.
With `COP(=O)(OCCC[C@H]1O[C@@H]2O[C@@]3(C)CC[C@H]4[C@H](C)CC[C@@H]([C@H]1C)[C@@]24OO3)OCCC[C@H]1O[C@@H]2O[C@@]3(C)CC[C@H]4[C@H](C)CC[C@@H]([C@H]1C)[C@@]24OO3`, the IC50 came out at 50 nM with HL-60 and 4.8 nM in the data set with Plasmodium falciparum [1].
Turning to `CO[C@H]1O[C@@H]2O[C@@]3(C)CC[C@H]4[C@H](C)CC[C@@H]([C@H]1C)[C@@]24OO3` [ARTEMETHER], the IC50 with Plasmodium falciparum [2] was found to be 3.53 nM; in the data set on Plasmodium falciparum [1], 2.11 nM.
`C[C@H]1[C@@H](O)O[C@@H]2O[C@@]3(C)CC[C@H]4[C@H](C)CC[C@@H]1[C@@]24OO3` [ARTENIMOL] showed an IC50 in the data set with HL-60 of 2410 nM.
Take `C[C@H]1[C@@H](CCOC(=O)OCC[C@H]2O[C@@H]3O[C@@]4(C)CC[C@H]5[C@H](C)CC[C@@H]([C@H]2C)[C@@]35OO4)O[C@@H]2O[C@@]3(C)CC[C@H]4[C@H](C)CC[C@@H]1[C@@]24OO3`: the figures for the IC50 in the data set on HL-60 and with Plasmodium falciparum [1] were > 100000 nM and 4.6 nM, respectively.

As usually defined, the IC50 is the concentration at which inhibition is half-maximal. A higher IC50 goes with lower potency.
